Marks after values point to notes of the source that are not given here.
Assays:
Format in all cases: in vivo, BALB/c/nu nude mice
Conditions in all cases: Taxol 5 mg/kg injection twice per week
MCF-7/T xenograft = assay: Breast cancer MCF-7/T xenograft model
Outline: (§1)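 Six-week-old female BALB/c/nu nude mice (16–22 g) bearing MCF-7 or MCF-7/T xenografts, housed at 25°C on a 12-h light/dark cycle. Mice were randomized into four groups of five at a mean tumor volume of 100–250 mm3. Read-outs were RTV T/C and excised tumor weight, as mean ± SD.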

MCF-7 xenograft = assay: Breast cancer MCF-7 xenograft model
Outline: as §1

MX-1/T xenograft = assay: Breast cancer MX-1/T xenograft model
Outline: (§2)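 Six-week-old female BALB/c/nu nude mice (15–16 g) bearing MX-1 or MX-1/T xenografts, housed at 25°C on a 12-h light/dark cycle. Mice were randomized into four groups of five once mean tumor volume reached 100–250 mm3. Read-outs were relative tumor volume T/C and excised tumor weight, as mean ± SD.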

MX-1 xenograft = assay: Breast cancer MX-1 xenograft model
Outline: as §2

## CC(=O)O[C@H]1C(=O)[C@@]2(C)[C@H]([C@H](OC(=O)c3ccccc3)[C@]3(O)C[C@H](OC(=O)[C@H](O)[C@@H](NC(=O)c4ccccc4)c4ccccc4)C(C)=C1C3(C)C)[C@]1(OC(C)=O)CO[C@@H]1C[C@@H]2O [Taxol]
MCF-7/T xenograft; 33 days
  Body weight Final: 17.5 ± 2.1 g
  Relative tumor volume x±SD: 12.59±3.17
  Tumor volume Final: 1,871.0±981.5 mm3
  Tumor weight x±SD: 1.36 ± 0.48 g
MCF-7/T xenograft; before treatment
  Body weight Initial: 16.8 ± 1.9 g
  Tumor volume Initial: 132.5±45.3 mm3
MCF-7 xenograft; 33 days
  Body weight Final: 22.8 ± 2.3 g
  Relative tumor volume Treated/control ratio: 6.75%
  Relative tumor volume x±SD: 0.34±0.22^a
  Tumor volume Final: 68.3±32.5^a mm3
  Tumor weight Inhibition: 96.36%
  Tumor weight x±SD: 0.04±0.02^a g
MCF-7 xenograft; before treatment
  Body weight Initial: 21.0 ± 1.6 g
  Tumor volume Initial: 227.4±74.6 mm3
MX-1/T xenograft; 13 days
  Body weight Final: 20.4 ± 0.9 g
  Relative tumor volume Treated/control ratio: 95.13%
  Relative tumor volume x±SD: 22.71±11.09
  Tumor volume Final: 2,183.1±1,091.0 mm3
  Tumor weight x±SD: 1.58 ± 0.79 g
MX-1/T xenograft; before treatment
  Body weight Initial: 15.6 ± 0.6 g
  Tumor volume Initial: 95.7±17.1 mm3
MX-1 xenograft; 13 days
  Body weight Final: 20.8 ± 2.2 g
  Relative tumor volume Treated/control ratio: 55.56%
  Relative tumor volume x±SD: 12.27±2.33^b
  Tumor volume Final: 1,714.4±308.2^a mm3
  Tumor weight Inhibition: 41.56%
  Tumor weight x±SD: 0.94±0.20^a g
MX-1 xenograft; before treatment
  Body weight Initial: 16.0 ± 0.7 g
  Tumor volume Initial: 140.2±13.3 mm3
